How the values were obtained:
Type in all cases: organism-based
Details in all cases: in vivo
[1] = system: Yersinia pseudotuberculosis; test: Growth inhibition of Yersinia pseudotuberculosis harboring pYV deletion mutant at 60 uM measured at 30 mins interval for 8 hrs
Method in brief: (§1)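 Y. pseudotuberculosis strain lacking the T3SS-encoding virulence plasmid pYV (pYV−), grown in low-calcium media at 37 °C with test agent at 60 μM, kanamycin at 50 μg/mL, or DMSO. Growth followed by absorbance at 600 nm over 8 h.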

[2] = system: Yersinia pseudotuberculosis; test: Toxicity against Yersinia pseudotuberculosis harboring pYV deletion mutant at 60 uM measured after 8 hrs by MTT assay
Method in brief: (§2)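 pYV− Y. pseudotuberculosis cultured in low-calcium media at 37 °C with test agent at 60 μM, kanamycin at 50 μg/mL, or DMSO. MTT added after 8 h of incubation; formazan absorbance at 570 nm taken as bacterial metabolic activity.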

[3] = system: Yersinia pseudotuberculosis; test: Growth inhibition of Yersinia pseudotuberculosis harboring pYV deletion mutant at 50 ug/ml measured at 30 mins interval for 8 hrs; method in brief: as §1
[4] = system: Yersinia pseudotuberculosis; test: Toxicity against Yersinia pseudotuberculosis harboring pYV deletion mutant at 50 ug/ml measured after 8 hrs by MTT assay; method in brief: as §2

SMILES	growth inhibition (GI) [1]	Activity [2]	growth inhibition (GI) [3]	Activity [4]
COc1c(Br)cc(CC(O)C(=O)NCCc2ccc(O)c(I)c2)cc1Br (stereo unspecified)	Non-Toxic	Non-Toxic	–	–
CCC(=O)N(C)CCc1ccc(OCCCNC(=O)Cc2ccc(O)cc2)c(I)c1	Non-Toxic	Non-Toxic	–	–
CCC(=O)N(C)CCc1cc(Br)c(OCCCNC(=O)Cc2ccc(O)cc2)c(Br)c1	Non-Toxic	Non-Toxic	–	–
CCC(=O)N(C)CCc1ccc(OCCCNC(=O)Cc2ccc(O)cc2)c(Br)c1	Non-Toxic	Non-Toxic	–	–
CCC(=O)N(C)CCc1cc(Br)c(OCCCNC(=O)Cc2ccc(O)cc2)c(I)c1	Non-Toxic	Non-Toxic	–	–
CCC(=O)N(C)CCc1ccc(OCCCN(C)C(=O)Cc2ccc(O)cc2)c(Br)c1	Non-Toxic	Non-Toxic	–	–
COc1c(Br)cc(CC(O)C(=O)NCCc2ccc(O)c(Br)c2)cc1Br (stereo unspecified)	Non-Toxic	Non-Toxic	–	–
NC[C@H]1O[C@H](O[C@H]2[C@H](O)[C@@H](O[C@H]3O[C@H](CO)[C@@H](O)[C@H](N)[C@H]3O)[C@H](N)C[C@@H]2N)[C@H](O)[C@@H](O)[C@@H]1O [KANAMYCIN]	–	–	Non-Toxic	Non-Toxic
